Bioassay records (PubChem BioAssay)
MBD2 DNA inh = blocks human MBD2 binding to methylated DNA | Q9UBB5 | TR-FRET, MBD2 binding to methylated oligonucleotide | inhibition, % at 4.4 µM | 0.31% of 370,000 active; in the data active = inhibition above about 13%
Target sequence (Q9UBB5 whole entry, looked up): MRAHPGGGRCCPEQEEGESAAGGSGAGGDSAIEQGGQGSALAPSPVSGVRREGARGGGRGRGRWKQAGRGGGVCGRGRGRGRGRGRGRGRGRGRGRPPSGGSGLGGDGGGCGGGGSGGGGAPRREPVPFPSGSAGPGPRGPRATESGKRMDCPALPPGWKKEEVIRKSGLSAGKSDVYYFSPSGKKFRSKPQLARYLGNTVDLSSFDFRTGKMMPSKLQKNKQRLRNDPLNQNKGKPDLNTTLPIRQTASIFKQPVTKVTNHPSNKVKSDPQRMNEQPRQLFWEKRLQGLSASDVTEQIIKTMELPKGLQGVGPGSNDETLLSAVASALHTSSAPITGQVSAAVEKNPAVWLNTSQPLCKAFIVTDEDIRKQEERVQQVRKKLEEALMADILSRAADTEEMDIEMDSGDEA
Rin1-Abl PPI inh = inhibitors of human Rin1-Abl protein interaction; TR-FRET Rin1/Abl binding, biochemical; inhibition, % at 7.35 µM; 0.4% of 360,000 active; in the data active = inhibition above about 5%, passing the limit was not always enough
ABHD5-PLIN5 inh = ABHD5-PLIN5 protein interaction inhibition | Q00G26+Q8WTS1 | AID 602281 | 0.78% of 360,000 active | inhibition, % at 4 µM | Split G. princeps luciferase complementation, luminescence, 4 h;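 active = inhibition above the mean inhibition across every tested compound plus 3 SD, cut at about 22% in these data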
Beta2AR agonist = agonists of human beta-2 adrenergic receptor inducing internalization. AID 504454. response, % (no concentration beside the values). Am2.2-beta2AR cells, FAP receptor internalization, flow cytometry. 0.43% of 340,000 active. P07550;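 active = response above a set limit, near 3 SD of response in nonfluorescent compounds, cut at about 42% in these data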
UHRF1 MBD2 ctr = blocks human UHRF1 binding to methylated DNA; 0.75% of 370,000 active; UHRF1 binding to methylated oligo, TR-FRET; AID 687016; inhibition, % at 4.4 µM; in the data active = inhibition above about 21%;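 also: UHRF1 SRA domain binding a hemimethylated CpG hairpin DNA probe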
Arr AP2 block = human beta-arrestin and AP2 interaction inhibition; FITC-arrestin peptide / GST-AP2 beads, flow cytometry; AP2 beta2 appendage carries R879A mutation; 0.31% of 340,000 active; inhibition, % at 10 µM; AID 504490;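 active = inhibition above a set limit, near 3 SD of compounds lacking own fluorescence, cut at about 54% in these data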
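System: GST-AP2 R879A glutathione beads; medium: PBS, Tween 20 0.05%, BSA 0.1%; reagent: fluorescein-tagged arrestin peptide at 50 nM final; schedule: pre-incubation 12 min, peptide binding 1 h, room temperature; detection: flow cytometry, FL1 (488/535 nm); read-out: inhibition as reduced fluorescein signal on beads, percent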
Each line names hits and unclear results; the compound was inactive in the other large screens. Compounds with a hit are over-represented: about 2.5% of the library has one in this group of screens.

Cc1ccc(C)c(S(=O)(=O)Nc2ccc3oc(C)c(C(=O)O)c3c2)c1	UHRF1 MBD2 ctr 24
CC(C)(C)NC(=O)C(c1cccc2ccccc12)n1c(=O)c(-c2ccccc2)nc2ccccc21 (centres undefined)	none (no result: Rin1-Abl PPI inh, Beta2AR agonist, Arr AP2 block)
C[C@H]1[C@H](NC(=O)C(=NOC(C)(C)C(=O)O)c2csc(N)n2)C(=O)N1S(=O)(=O)O	UHRF1 MBD2 ctr 25
CCOc1ccc(Cl)cc1-c1cc(C(=O)Nc2cc(OC)c(OC)c(OC)c2)[nH]n1	none (no result: Beta2AR agonist, Arr AP2 block)
Cc1nn(Cc2nnc(SCC(=O)Nc3cccc(C(F)(F)F)c3)n2C)c(C)c1[N+](=O)[O-]	UHRF1 MBD2 ctr 41
Cc1cc2c(cc1C)C(=O)CCC2	UHRF1 MBD2 ctr 24 (no result: Beta2AR agonist, Arr AP2 block)
CC(=O)c1cc(CN2CCCCC2)cc(OC(C)C)c1	none
CCOC(=O)CC[C@@]1(C(=O)OCC)C[C@@H](CC(=O)NCCCN2CCCC2=O)C(=O)N2CCCC=C21	none (no result: Rin1-Abl PPI inh, ABHD5-PLIN5 inh, Beta2AR agonist, Arr AP2 block)
Cc1nn(CC(=O)O)c(C)c1N	UHRF1 MBD2 ctr 30
C=CCNc1ncnc2c1ncn2[C@H]1CN(Cc2ccco2)C[C@@H](CO)O1	none (no result: Beta2AR agonist, Arr AP2 block)
Cc1cc(C)c(N=Cc2c(O)n(-c3nccs3)c(=O)c3ccccc23)c(C)c1	UHRF1 MBD2 ctr 27
Cc1cc(C)cc(C(=O)OCCN2CCN(C3CN(Cc4cn(Cc5ccccc5F)nn4)S(=O)(=O)C3)CC2)c1 (centres undefined)	none (no result: Rin1-Abl PPI inh, ABHD5-PLIN5 inh, Beta2AR agonist, Arr AP2 block)
O=C(O)CC1c2ccccc2CCN1S(=O)(=O)c1cccs1 (centres undefined)	UHRF1 MBD2 ctr 24
Cc1ccc(S(=O)(=O)/N=C2/C=C(Sc3ncn[nH]3)C(=O)c3ccccc32)cc1	Rin1-Abl PPI inh 17, ABHD5-PLIN5 inh 40, Beta2AR agonist 85 (no result: MBD2 DNA inh, UHRF1 MBD2 ctr)
COC(=O)[C@]12C[C@H](CC(=O)NCc3cccs3)C(=O)N(CCc3ccc(OC)c(OC)c3)C1=C[C@H](C1CCCC1)O[C@@H]2C	none (no result: Rin1-Abl PPI inh, ABHD5-PLIN5 inh, Beta2AR agonist, Arr AP2 block)
S=C(Nc1ccccc1Cl)NC1CCN(Cc2ccccc2)CC1	none
CC(C(=O)N1CCc2ccccc21)N(C)CC(=O)Nc1ccccc1Cl (centres undefined)	UHRF1 MBD2 ctr 33
O=C(CSc1nc2ccccc2[nH]1)N1CCN(c2ccccc2)CC1	none
CCC1CCc2sc(C(=O)N(C)CC(=O)Nc3cccc(OC)c3)cc2C1 (centres undefined)	UHRF1 MBD2 ctr 66
CC1(c2ccc(OCC(N)=O)cc2)NC(=O)NC1=O (centres undefined)	none
O=C(Nc1cccc(C(F)(F)F)c1)O[C@@H]1CC[C@@]23CCCN2C(=O)CCC[C@H]3C1	none (no result: Rin1-Abl PPI inh, ABHD5-PLIN5 inh, Beta2AR agonist, Arr AP2 block)
Cc1ccc(C2/C(=C(/O)c3ccc(Br)cc3)C(=O)C(=O)N2Cc2ccco2)o1 (centres undefined)	ABHD5-PLIN5 inh 23
O=C(CCNC(=O)c1ccc(Br)cc1)Nc1cccc(S(=O)(=O)N2CCCC2)c1	UHRF1 MBD2 ctr 36
CCn1c(SCC(=O)N/N=C/c2ccc(OC)c(OC)c2)nc2ccccc21	none
CC(C)(C)[C@@H]1C=C(C(=O)NC2CC2)O[C@H](OCc2ccc(CO)cc2)C1	UHRF1 MBD2 ctr 37
C[C@@H](NCCCn1ccc(NC(=O)OCc2ccccc2)nc1=O)c1cccc2ccccc12	Beta2AR agonist 44
CC(C)(C)c1ccc(S(=O)(=O)/N=C2\C=C(NS(=O)(=O)c3ccccc3)C(=O)c3ccccc32)cc1	none
O=C(Cn1nnc2ccccc2c1=O)NCCc1ccc(Cl)cc1Cl	UHRF1 MBD2 ctr 28
O=C(Nc1ccc(Cl)cc1)O[C@@H]1CC[C@@]23CCCN2C(=O)CCC[C@H]3C1	none (no result: Rin1-Abl PPI inh, ABHD5-PLIN5 inh, Beta2AR agonist, Arr AP2 block)
O=C(O)CCCCCN1C(=O)/C(=C/c2cn(-c3ccccc3)nc2-c2cccs2)SC1=S	none
COc1cc2c(cc1OC)C(c1ccccc1)NC(C)(C)C2 (centres undefined)	UHRF1 MBD2 ctr 46
CCn1cc(C(=O)N2CCN(Cc3ccc(C)cc3)CC2)c(=O)c2ccc(C)nc21	none (no result: Rin1-Abl PPI inh, ABHD5-PLIN5 inh, Beta2AR agonist, Arr AP2 block)
C[C@@H]1CN([C@@H](C)CO)C(=O)c2cc(NC(=O)c3ccccc3)ccc2O[C@@H](C)CCCCO[C@@H]1CN(C)S(=O)(=O)c1ccc(F)cc1	UHRF1 MBD2 ctr 21 (no result: Beta2AR agonist, Arr AP2 block)
C[C@H]1[C@@H](NS(=O)(=O)c2ccccc2[N+](=O)[O-])CC[C@@]23CCCN2C(=O)CCC[C@@H]13	none (no result: Rin1-Abl PPI inh, ABHD5-PLIN5 inh, Beta2AR agonist, Arr AP2 block)
Cc1[nH][nH]c(=O)c1C(c1ccc(-c2ccc(F)cc2)o1)c1c(C)[nH][nH]c1=O	none
C[C@H]1CN([C@@H](C)CO)S(=O)(=O)c2ccc(Br)cc2O[C@H]1CN(C)C(=O)c1cccnc1	UHRF1 MBD2 ctr 24 (no result: Beta2AR agonist, Arr AP2 block)
CC(CCc1ccccc1)NC(=O)CN1CCc2ccccc2C1 (centres undefined)	UHRF1 MBD2 ctr 22
CCC(=O)Nc1nnc(-c2cccs2)s1	none
COC(=O)c1ccc2nc(C3CCCCC3)c(CC(C)(C)C)n2c1	UHRF1 MBD2 ctr 21 (no result: Beta2AR agonist, Arr AP2 block)
O=C(CC1C(=O)NCCN1C(=O)Nc1ccc(F)cc1F)Nc1cc(Cl)ccc1Cl (centres undefined)	none
O=C(Nc1ccc2c(c1)OCO2)NC1CCCCN(Cc2cccc(Cl)c2)C1=O (centres undefined)	none (no result: Rin1-Abl PPI inh, ABHD5-PLIN5 inh, Beta2AR agonist, Arr AP2 block)
N#CCN1C(=O)NC2(CCCc3sccc32)C1=O (centres undefined)	UHRF1 MBD2 ctr 94
CCN(C(=O)C(C)N1C(=O)/C(=C/c2ccco2)SC1=S)C1CCS(=O)(=O)C1 (centres undefined)	UHRF1 MBD2 ctr 31
O=C(O)C(Cc1ccccc1)N1C(=O)CCC1=O (centres undefined)	none
Cc1nc2ccc(NC(=O)c3ccc(F)cc3Cl)cc2c(=O)[nH]1	none (no result: Rin1-Abl PPI inh, ABHD5-PLIN5 inh, Beta2AR agonist, Arr AP2 block)
O=C1C(Cl)=C(Nc2ccc3cn[nH]c3c2)C(=O)c2ccccc21	ABHD5-PLIN5 inh 29, Beta2AR agonist 104
COc1cccc(C2Oc3ccccc3C3CC(c4cccs4)=NN32)c1 (centres undefined)	ABHD5-PLIN5 inh 22
COc1ccc(N2CCN(CC(=O)Nc3ccc(C)cc3Br)CC2)cc1	none
Cc1ccccc1NC(=O)Cn1nnc(-c2ccc(N3CCOCC3)cc2)n1	none
CCC(Sc1nc2cc(OC)c(OC)cc2c(=O)n1Cc1ccco1)C(=O)NCCOC (centres undefined)	none
Cn1cccc1C(C(=O)NC1CCCCC1)N(C(=O)Cc1cccs1)C1CC1 (centres undefined)	UHRF1 MBD2 ctr 37
Cc1cccc(C)c1NC(=O)CN(C1CCCCC1)S(C)(=O)=O	UHRF1 MBD2 ctr 28
FC(F)(F)c1ccccc1NC(=S)NC1CCN(Cc2ccccc2)CC1	UHRF1 MBD2 ctr 37
C=CCc1cccc(C=NNC(=O)c2ccco2)c1O	none (no result: Rin1-Abl PPI inh, ABHD5-PLIN5 inh, Beta2AR agonist, Arr AP2 block)
CC1(C)OC(=O)C2=C(CC(CCc3ccccc3)OC2CCc2ccccc2)O1 (centres undefined)	UHRF1 MBD2 ctr 21 (no result: Rin1-Abl PPI inh, ABHD5-PLIN5 inh, Beta2AR agonist, Arr AP2 block)
C[C@@H]1CCCCO[C@@H](CN(C)C(=O)CCC(F)(F)F)[C@@H](C)CN([C@H](C)CO)C(=O)c2cc(NS(=O)(=O)c3cccs3)ccc2O1	UHRF1 MBD2 ctr 22 (no result: Rin1-Abl PPI inh, ABHD5-PLIN5 inh, Beta2AR agonist, Arr AP2 block)
CCC(Sc1nc2cc(OC)c(OC)cc2c(=O)n1Cc1ccc(OC)cc1)C(=O)NCCOC (centres undefined)	UHRF1 MBD2 ctr 23
